{"source": "ChEMBL document CHEMBL1139352", "about": "“Synthesis and evaluation of novel inhibitors of Pim-1 and Pim-2 protein kinases” (J Med Chem, 2009)", "key": {"[1]": {"tested_on": "Mus musculus", "assay": "Toxicity in Swiss Webster mouse assessed as blood urea nitrogen level at 3 mg/kg, ip daily for 7 days measured after 7 days", "type": "organism-based", "parameters": "dose 3 mg/kg, route intraperitoneal", "conditions": "in vivo, 168 h"}, "[2]": {"biological_target": "Aurora kinase A (Homo sapiens) (UniProt O14965)", "sequence (O14965 whole entry)": "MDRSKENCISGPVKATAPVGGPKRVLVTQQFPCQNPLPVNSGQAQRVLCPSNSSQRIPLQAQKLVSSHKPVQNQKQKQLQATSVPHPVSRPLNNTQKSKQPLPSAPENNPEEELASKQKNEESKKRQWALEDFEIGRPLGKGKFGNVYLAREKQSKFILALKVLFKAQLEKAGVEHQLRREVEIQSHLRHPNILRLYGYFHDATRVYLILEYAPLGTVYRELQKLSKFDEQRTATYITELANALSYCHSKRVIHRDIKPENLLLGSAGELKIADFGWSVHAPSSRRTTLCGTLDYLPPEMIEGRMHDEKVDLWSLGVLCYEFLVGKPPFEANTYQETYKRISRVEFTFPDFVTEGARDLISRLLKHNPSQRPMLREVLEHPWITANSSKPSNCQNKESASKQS", "assay": "Inhibition of AurA at 5 uM"}, "[3]": {"assay": "Antitumor activity against mouse JC cells xenografted BALB/c mouse assessed as tumor growth inhibition at 50 mg/kg, ip for 5 days per week", "type": "functional", "parameters": "scale not given: the % may be the effect or the level left", "conditions": "route intraperitoneal", "method_in_brief": "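Syngeneic model: female Balb/c mice were implanted subcutaneously with 1 × 10⁶ JC murine mammary adenocarcinoma cells in PBS. Once tumors were palpable, mice were randomized into groups. They received intraperitoneal injections once daily, five days per week, of either vehicle (50% DMSO : 50% PBS) or 50 mg/kg. Tumor volume was taken as (L × W²)/2. n = 5 mice per group; mean ± standard error.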"}, "[4]": {"biological_target": "Calcium/calmodulin-dependent protein kinase type IV (Homo sapiens) (UniProt Q16566)", "sequence (Q16566 whole entry)": "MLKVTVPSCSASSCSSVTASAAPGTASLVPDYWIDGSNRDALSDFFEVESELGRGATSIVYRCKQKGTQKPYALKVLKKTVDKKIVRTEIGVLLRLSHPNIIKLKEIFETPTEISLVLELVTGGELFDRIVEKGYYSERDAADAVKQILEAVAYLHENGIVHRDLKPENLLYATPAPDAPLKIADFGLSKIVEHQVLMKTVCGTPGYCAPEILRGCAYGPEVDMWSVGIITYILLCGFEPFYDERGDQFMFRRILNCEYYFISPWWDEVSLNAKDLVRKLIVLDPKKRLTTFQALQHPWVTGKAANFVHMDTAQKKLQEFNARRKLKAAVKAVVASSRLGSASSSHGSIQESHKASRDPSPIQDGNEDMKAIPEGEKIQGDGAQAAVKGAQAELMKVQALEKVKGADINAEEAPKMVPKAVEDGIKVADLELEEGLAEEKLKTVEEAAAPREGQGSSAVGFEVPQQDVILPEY", "assay": "Inhibition of CAMK4 at 5 uM"}, "[5]": {"biological_target": "Platelet-derived growth factor receptor alpha (Homo sapiens) (UniProt P16234)", "assay": "Inhibition of PDGFRalpha at 5 uM"}, "[6]": {"biological_target": "RAC-alpha serine/threonine-protein kinase (Homo sapiens) (UniProt P31749)", "sequence (P31749 whole entry)": "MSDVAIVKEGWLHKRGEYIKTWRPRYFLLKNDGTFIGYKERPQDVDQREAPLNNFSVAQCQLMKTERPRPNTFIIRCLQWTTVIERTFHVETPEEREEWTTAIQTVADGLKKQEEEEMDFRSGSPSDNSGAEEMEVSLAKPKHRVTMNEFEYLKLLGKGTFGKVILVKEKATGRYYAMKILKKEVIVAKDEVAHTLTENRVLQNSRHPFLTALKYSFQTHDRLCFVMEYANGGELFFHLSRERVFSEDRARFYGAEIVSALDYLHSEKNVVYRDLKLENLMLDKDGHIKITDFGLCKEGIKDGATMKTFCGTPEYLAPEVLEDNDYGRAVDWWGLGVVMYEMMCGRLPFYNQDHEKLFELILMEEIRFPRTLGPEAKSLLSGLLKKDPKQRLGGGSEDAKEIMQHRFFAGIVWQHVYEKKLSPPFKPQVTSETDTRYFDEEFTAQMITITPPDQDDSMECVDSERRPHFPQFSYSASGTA", "assay": "Inhibition of AKT1 at 5 uM"}, "[7]": {"biological_target": "Mitogen-activated protein kinase 1 (Homo sapiens) (UniProt P28482)", "assay": "Inhibition of Erk2 at 5 uM"}, "[8]": {"tested_on": "Mus musculus", "assay": "Toxicity in Swiss Webster mouse assessed as lymphocyte count at 50 mg/kg, ip daily for 7 days measured after 7 days", "type": "organism-based", "parameters": "dose 50 mg/kg, route intraperitoneal", "conditions": "in vivo, 168 h"}, "[9]": {"biological_target": "Ribosomal protein S6 kinase beta-1 (Homo sapiens) (UniProt P23443)", "sequence (P23443 whole entry, looked up)": "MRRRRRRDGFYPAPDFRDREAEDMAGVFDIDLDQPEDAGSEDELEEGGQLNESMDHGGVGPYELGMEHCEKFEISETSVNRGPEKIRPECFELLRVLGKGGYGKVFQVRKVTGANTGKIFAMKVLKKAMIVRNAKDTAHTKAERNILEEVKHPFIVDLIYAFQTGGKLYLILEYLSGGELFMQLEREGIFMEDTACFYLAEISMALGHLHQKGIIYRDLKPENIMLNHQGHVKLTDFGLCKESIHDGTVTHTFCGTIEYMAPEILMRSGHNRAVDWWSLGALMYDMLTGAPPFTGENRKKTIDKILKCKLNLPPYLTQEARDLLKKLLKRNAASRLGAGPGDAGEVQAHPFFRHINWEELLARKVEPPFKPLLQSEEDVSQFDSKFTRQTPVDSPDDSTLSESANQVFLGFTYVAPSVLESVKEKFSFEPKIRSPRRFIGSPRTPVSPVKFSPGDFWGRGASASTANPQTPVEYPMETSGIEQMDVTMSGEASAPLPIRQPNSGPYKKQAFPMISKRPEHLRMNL", "assay": "Inhibition of p70S6K at 5 uM"}, "[10]": {"tested_on": "Mus musculus", "assay": "Toxicity in Swiss Webster mouse assessed as white blood cell count at 50 mg/kg, ip daily for 7 days measured after 7 days", "type": "organism-based", "parameters": "dose 50 mg/kg, route intraperitoneal", "conditions": "in vivo, 168 h", "method_in_brief": "(§1)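 Six-week-old female Swiss Webster mice (about 25 g) received intraperitoneal injections daily for 7 days. Doses were 3, 10 or 50 mg/kg, with a vehicle group (30% PEG-400, 5% Tween-80, 65% DMSO). Values are reported as ranges per group.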"}, "[11]": {"tested_on": "Mus musculus", "assay": "Toxicity in Swiss Webster mouse assessed as Na+ level at 10 mg/kg, ip daily for 7 days measured after 7 days", "type": "organism-based", "parameters": "dose 10 mg/kg, route intraperitoneal", "conditions": "in vivo, 168 h"}, "[12]": {"tested_on": "Mus musculus", "assay": "Toxicity in Swiss Webster mouse assessed as alkaline phosphatase level at 3 mg/kg, ip daily for 7 days measured after 7 days", "type": "organism-based", "parameters": "dose 3 mg/kg, route intraperitoneal", "conditions": "in vivo, 168 h"}, "[13]": {"tested_on": "Mus musculus", "assay": "Toxicity in Swiss Webster mouse assessed as blood urea nitrogen level at 10 mg/kg, ip daily for 7 days measured after 7 days", "type": "organism-based", "parameters": "dose 10 mg/kg, route intraperitoneal", "conditions": "in vivo, 168 h"}, "[14]": {"biological_target": "Serine/threonine-protein kinase MARK1 (Homo sapiens) (UniProt Q9P0L2)", "assay": "Inhibition of MARK1 at 5 uM"}, "[15]": {"biological_target": "Tyrosine-protein kinase BTK (Homo sapiens) (UniProt Q06187)", "sequence (Q06187 whole entry)": "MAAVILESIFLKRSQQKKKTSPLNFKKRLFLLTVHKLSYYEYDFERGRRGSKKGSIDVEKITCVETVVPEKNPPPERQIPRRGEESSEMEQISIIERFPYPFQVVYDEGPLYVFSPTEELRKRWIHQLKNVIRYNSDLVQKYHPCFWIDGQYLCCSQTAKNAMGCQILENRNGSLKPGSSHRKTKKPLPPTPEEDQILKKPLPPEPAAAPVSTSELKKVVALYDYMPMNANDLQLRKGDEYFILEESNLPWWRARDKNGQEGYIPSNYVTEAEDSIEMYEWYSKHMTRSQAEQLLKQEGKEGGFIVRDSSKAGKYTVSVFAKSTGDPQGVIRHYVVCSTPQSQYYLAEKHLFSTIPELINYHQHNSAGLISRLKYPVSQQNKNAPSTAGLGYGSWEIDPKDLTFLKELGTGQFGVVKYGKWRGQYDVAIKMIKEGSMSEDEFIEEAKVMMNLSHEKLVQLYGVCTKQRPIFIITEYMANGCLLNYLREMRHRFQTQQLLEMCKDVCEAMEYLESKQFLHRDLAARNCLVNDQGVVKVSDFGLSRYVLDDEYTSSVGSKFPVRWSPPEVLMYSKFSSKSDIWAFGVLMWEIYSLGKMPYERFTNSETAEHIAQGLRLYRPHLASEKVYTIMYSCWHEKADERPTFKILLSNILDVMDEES", "assay": "Inhibition of BTK at 5 uM"}, "[16]": {"biological_target": "Mitogen-activated protein kinase 9 (Homo sapiens) (UniProt P45984)", "sequence (P45984 whole entry, looked up)": "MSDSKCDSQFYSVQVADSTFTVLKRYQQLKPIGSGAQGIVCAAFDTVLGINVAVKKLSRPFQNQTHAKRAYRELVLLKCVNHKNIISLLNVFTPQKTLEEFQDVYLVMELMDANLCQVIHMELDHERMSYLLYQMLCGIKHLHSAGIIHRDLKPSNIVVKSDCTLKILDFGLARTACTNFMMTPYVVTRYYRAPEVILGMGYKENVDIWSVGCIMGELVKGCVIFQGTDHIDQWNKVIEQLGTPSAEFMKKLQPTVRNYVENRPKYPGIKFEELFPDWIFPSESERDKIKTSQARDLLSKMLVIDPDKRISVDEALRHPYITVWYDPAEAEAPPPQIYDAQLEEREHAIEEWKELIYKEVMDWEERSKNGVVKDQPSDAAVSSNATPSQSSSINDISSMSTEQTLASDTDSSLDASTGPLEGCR", "assay": "Inhibition of JNK2 at 5 uM"}, "[17]": {"biological_target": "Tyrosine-protein kinase ABL1 (Homo sapiens) (UniProt P00519)", "assay": "Inhibition of ABL at 5 uM"}, "[18]": {"biological_target": "Serine/threonine-protein kinase Sgk1 (Homo sapiens) (UniProt O00141)", "assay": "Inhibition of SGK1 at 5 uM"}, "[19]": {"assay": "Inhibition of PKGalpha at 5 uM"}, "[20]": {"biological_target": "Tyrosine-protein kinase SYK (Homo sapiens) (UniProt P43405)", "assay": "Inhibition of SYK at 5 uM"}, "[21]": {"biological_target": "Cytoplasmic tyrosine-protein kinase BMX (Homo sapiens) (UniProt P51813)", "sequence (P51813 whole entry)": "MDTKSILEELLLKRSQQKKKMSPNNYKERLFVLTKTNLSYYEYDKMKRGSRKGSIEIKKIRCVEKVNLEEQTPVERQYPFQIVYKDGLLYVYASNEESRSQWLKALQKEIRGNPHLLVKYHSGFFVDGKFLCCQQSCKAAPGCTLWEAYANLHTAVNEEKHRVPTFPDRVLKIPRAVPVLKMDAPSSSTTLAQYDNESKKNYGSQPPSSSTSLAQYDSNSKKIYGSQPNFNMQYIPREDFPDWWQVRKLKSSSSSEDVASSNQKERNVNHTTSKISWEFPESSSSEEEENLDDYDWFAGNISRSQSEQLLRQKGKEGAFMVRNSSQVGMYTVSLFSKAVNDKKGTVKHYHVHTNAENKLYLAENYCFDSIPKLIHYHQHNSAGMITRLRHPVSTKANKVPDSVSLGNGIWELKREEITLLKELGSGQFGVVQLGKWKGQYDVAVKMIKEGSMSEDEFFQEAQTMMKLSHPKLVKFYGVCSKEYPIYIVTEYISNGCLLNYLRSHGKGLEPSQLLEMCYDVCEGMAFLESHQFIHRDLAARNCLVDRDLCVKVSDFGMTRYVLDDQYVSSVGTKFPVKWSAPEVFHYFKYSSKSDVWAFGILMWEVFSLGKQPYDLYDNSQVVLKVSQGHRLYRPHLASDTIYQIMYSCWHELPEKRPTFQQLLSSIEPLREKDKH", "assay": "Inhibition of BMX at 5 uM"}, "[22]": {"biological_target": "Mitogen-activated protein kinase 14 (Homo sapiens) (UniProt Q16539)", "sequence (Q16539 whole entry)": "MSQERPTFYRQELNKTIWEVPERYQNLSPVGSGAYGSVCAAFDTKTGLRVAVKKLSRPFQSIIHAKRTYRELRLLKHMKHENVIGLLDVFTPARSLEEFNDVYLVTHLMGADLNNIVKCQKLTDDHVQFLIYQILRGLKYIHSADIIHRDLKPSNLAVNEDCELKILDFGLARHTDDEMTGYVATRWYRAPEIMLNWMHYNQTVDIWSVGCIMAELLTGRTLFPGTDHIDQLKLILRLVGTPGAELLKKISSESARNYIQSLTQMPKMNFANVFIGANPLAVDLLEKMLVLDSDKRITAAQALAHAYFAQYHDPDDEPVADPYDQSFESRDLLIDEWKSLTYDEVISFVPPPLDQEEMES", "assay": "Inhibition of p38alpha at 5 uM"}, "[23]": {"tested_on": "Mus musculus", "assay": "Toxicity in Swiss Webster mouse assessed as glucose level at 10 mg/kg, ip daily for 7 days measured after 7 days", "type": "organism-based", "parameters": "dose 10 mg/kg, route intraperitoneal", "conditions": "in vivo, 168 h"}, "[24]": {"biological_target": "Rho-associated protein kinase 2 (Homo sapiens) (UniProt O75116)", "assay": "Inhibition of ROCK2 at 5 uM"}, "[25]": {"biological_target": "Epidermal growth factor receptor (Homo sapiens) (UniProt P00533)", "assay": "Inhibition of EGFR at 5 uM"}, "[26]": {"tested_on": "Mus musculus", "assay": "Toxicity in Swiss Webster mouse assessed as alanine aminotransferase level at 10 mg/kg, ip daily for 7 days measured after 7 days", "type": "organism-based", "parameters": "dose 10 mg/kg, route intraperitoneal", "conditions": "in vivo, 168 h"}, "[27]": {"tested_on": "Mus musculus", "assay": "Toxicity in Swiss Webster mouse assessed as lymphocyte count at 10 mg/kg, ip daily for 7 days measured after 7 days", "type": "organism-based", "parameters": "dose 10 mg/kg, route intraperitoneal", "conditions": "in vivo, 168 h"}, "[28]": {"biological_target": "MAP kinase-activated protein kinase 2 (Homo sapiens) (UniProt P49137)", "sequence (P49137 whole entry, looked up)": "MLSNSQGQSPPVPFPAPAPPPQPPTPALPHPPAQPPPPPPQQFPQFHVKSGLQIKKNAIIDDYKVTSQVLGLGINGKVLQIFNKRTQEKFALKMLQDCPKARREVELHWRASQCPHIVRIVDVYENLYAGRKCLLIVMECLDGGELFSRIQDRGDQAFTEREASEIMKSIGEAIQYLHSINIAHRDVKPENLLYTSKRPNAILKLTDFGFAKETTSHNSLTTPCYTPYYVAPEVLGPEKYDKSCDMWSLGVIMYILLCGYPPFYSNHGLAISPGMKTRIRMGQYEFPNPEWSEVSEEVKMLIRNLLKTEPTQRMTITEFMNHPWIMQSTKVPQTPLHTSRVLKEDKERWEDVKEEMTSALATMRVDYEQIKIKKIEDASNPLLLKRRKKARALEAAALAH", "assay": "Inhibition of MAPKAPK2 at 5 uM"}, "[29]": {"tested_on": "Mus musculus", "assay": "Toxicity in Swiss Webster mouse assessed as monocyte count at 3 mg/kg, ip daily for 7 days measured after 7 days", "type": "organism-based", "parameters": "dose 3 mg/kg, route intraperitoneal", "conditions": "in vivo, 168 h"}, "[30]": {"tested_on": "Mus musculus", "assay": "Toxicity in Swiss Webster mouse assessed as alanine aminotransferase level at 3 mg/kg, ip daily for 7 days measured after 7 days", "type": "organism-based", "parameters": "dose 3 mg/kg, route intraperitoneal", "conditions": "in vivo, 168 h"}, "[31]": {"tested_on": "Mus musculus", "assay": "Toxicity in Swiss-Webster mouse at 100 mg/kg, ip daily for 5 days", "type": "organism-based", "parameters": "dose 100 mg/kg, route intraperitoneal", "conditions": "in vivo, 120 h"}, "[32]": {"tested_on": "Mus musculus", "assay": "Toxicity in Swiss Webster mouse assessed as albumin level at 10 mg/kg, ip daily for 7 days measured after 7 days", "type": "organism-based", "parameters": "dose 10 mg/kg, route intraperitoneal", "conditions": "in vivo, 168 h"}, "[33]": {"biological_target": "3-phosphoinositide-dependent protein kinase 1 (PDPK1) (Homo sapiens) (UniProt O15530)", "assay": "Inhibition of PDK1 at 5 uM"}, "[34]": {"biological_target": "Serine/threonine-protein kinase pim-2 (Homo sapiens, UniProt Q9P1W9)", "assay": "Inhibition of PIM2 at 5 uM"}, "[35]": {"biological_target": "Casein kinase I isoform delta (Homo sapiens) (UniProt P48730)", "sequence (P48730 whole entry, looked up, canonical isoform)": "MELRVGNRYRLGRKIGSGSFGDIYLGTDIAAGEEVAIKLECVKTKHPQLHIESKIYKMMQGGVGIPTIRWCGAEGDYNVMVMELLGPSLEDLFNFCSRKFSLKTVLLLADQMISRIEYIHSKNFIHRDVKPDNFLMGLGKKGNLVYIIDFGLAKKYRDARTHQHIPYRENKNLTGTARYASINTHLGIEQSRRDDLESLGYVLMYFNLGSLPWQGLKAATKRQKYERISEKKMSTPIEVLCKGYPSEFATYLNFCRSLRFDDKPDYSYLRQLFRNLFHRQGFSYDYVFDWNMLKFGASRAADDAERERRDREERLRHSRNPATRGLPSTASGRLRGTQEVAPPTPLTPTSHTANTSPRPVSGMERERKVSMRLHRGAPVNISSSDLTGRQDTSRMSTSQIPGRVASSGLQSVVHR", "assay": "Inhibition of CK1delta at 5 uM"}, "[36]": {"tested_on": "Mus musculus", "assay": "Toxicity in Swiss Webster mouse assessed as K+ level at 3 mg/kg, ip daily for 7 days measured after 7 days", "type": "organism-based", "parameters": "dose 3 mg/kg, route intraperitoneal", "conditions": "in vivo, 168 h"}, "[37]": {"biological_target": "Interleukin-1 receptor-associated kinase 4 (Homo sapiens) (UniProt Q9NWZ3)", "assay": "Inhibition of IRAK4 at 5 uM"}, "[38]": {"biological_target": "RAF proto-oncogene serine/threonine-protein kinase (Homo sapiens) (UniProt P04049)", "assay": "Inhibition of c-Raf at 5 uM"}, "[39]": {"tested_on": "Mus musculus", "assay": "Toxicity in Swiss Webster mouse assessed as monocyte count at 10 mg/kg, ip daily for 7 days measured after 7 days", "type": "organism-based", "parameters": "dose 10 mg/kg, route intraperitoneal", "conditions": "in vivo, 168 h"}, "[40]": {"tested_on": "Mus musculus", "assay": "Toxicity in Swiss Webster mouse assessed as granulocyte count at 3 mg/kg, ip daily for 7 days measured after 7 days", "type": "organism-based", "parameters": "dose 3 mg/kg, route intraperitoneal", "conditions": "in vivo, 168 h"}, "[41]": {"tested_on": "Mus musculus", "assay": "Toxicity in Swiss Webster mouse assessed as white blood cell count at 3 mg/kg, ip daily for 7 days measured after 7 days", "type": "organism-based", "parameters": "dose 3 mg/kg, route intraperitoneal", "conditions": "in vivo, 168 h", "method_in_brief": "as §1"}, "[42]": {"biological_target": "Hepatocyte growth factor receptor (Homo sapiens) (UniProt P08581)", "assay": "Inhibition of MET at 5 uM"}, "[43]": {"biological_target": "Proto-oncogene tyrosine-protein kinase Src (Homo sapiens) (UniProt P12931)", "assay": "Inhibition of SRC at 5 uM"}, "[44]": {"biological_target": "Cyclin-dependent kinase 2 (Homo sapiens) (UniProt P24941)", "assay": "Inhibition of CDK2 at 5 uM"}}}
{"smiles": "CCCOc1ccc(/C=C2\\SC(=O)NC2=O)cc1", "values": [{"measurement": "Activity", "setting": "[1]", "result": 17, "unit": "mg/dL"}, {"measurement": "inhibition", "setting": "[2]", "result": 4, "unit": "%"}, {"measurement": "Activity", "setting": "[3]", "result": 50, "unit": "%"}, {"measurement": "inhibition", "setting": "[4]", "result": -8, "unit": "%"}, {"measurement": "inhibition", "setting": "[5]", "result": 6, "unit": "%"}, {"measurement": "inhibition", "setting": "[6]", "result": 6, "unit": "%"}, {"measurement": "inhibition", "setting": "[7]", "result": -1, "unit": "%"}, {"measurement": "Activity", "setting": "[8]", "result": 3.5, "unit": "×10⁹ /L"}, {"measurement": "inhibition", "setting": "[9]", "result": 8, "unit": "%"}, {"measurement": "Activity", "setting": "[10]", "result": 3.65, "unit": "×10⁹ /L"}, {"measurement": "Activity", "setting": "[11]", "result": 144, "unit": "mmol/L"}, {"measurement": "Activity", "setting": "[12]", "result": 85, "unit": "U/L"}, {"measurement": "Activity", "setting": "[13]", "result": 11, "unit": "mg/dL"}, {"measurement": "inhibition", "setting": "[14]", "result": -6, "unit": "%"}, {"measurement": "inhibition", "setting": "[15]", "result": 7, "unit": "%"}, {"measurement": "inhibition", "setting": "[16]", "result": 14, "unit": "%"}, {"measurement": "inhibition", "setting": "[17]", "result": 6, "unit": "%"}, {"measurement": "inhibition", "setting": "[18]", "result": 5, "unit": "%"}, {"measurement": "inhibition", "setting": "[19]", "result": 0, "unit": "%"}, {"measurement": "inhibition", "setting": "[20]", "result": -3, "unit": "%"}, {"measurement": "inhibition", "setting": "[21]", "result": 10, "unit": "%"}, {"measurement": "inhibition", "setting": "[22]", "result": 0, "unit": "%"}, {"measurement": "Activity", "setting": "[23]", "result": 87, "unit": "mg/dL"}, {"measurement": "inhibition", "setting": "[24]", "result": 5, "unit": "%"}, {"measurement": "inhibition", "setting": "[25]", "result": -3, "unit": "%"}, {"measurement": "Activity", "setting": "[26]", "result": 44, "unit": "U/L"}, {"measurement": "Activity", "setting": "[27]", "result": 3.94, "unit": "×10⁹ /L"}, {"measurement": "inhibition", "setting": "[28]", "result": 5, "unit": "%"}, {"measurement": "Activity", "setting": "[29]", "result": 0.11, "unit": "×10⁹ /L"}, {"measurement": "Activity", "setting": "[30]", "result": 40, "unit": "U/L"}, {"measurement": "Activity", "setting": "[31]", "result": "Toxic"}, {"measurement": "Activity", "setting": "[32]", "result": 2.9, "unit": "g/dL"}, {"measurement": "inhibition", "setting": "[33]", "result": 1, "unit": "%"}, {"measurement": "inhibition", "setting": "[34]", "result": 62, "unit": "%"}, {"measurement": "inhibition", "setting": "[35]", "result": 7, "unit": "%"}, {"measurement": "Activity", "setting": "[36]", "result": 7.3, "unit": "mmol/L"}, {"measurement": "inhibition", "setting": "[37]", "result": 5, "unit": "%"}, {"measurement": "inhibition", "setting": "[38]", "result": -1, "unit": "%"}, {"measurement": "Activity", "setting": "[39]", "result": 0.08, "unit": "×10⁹ /L"}, {"measurement": "Activity", "setting": "[40]", "result": 0.01, "unit": "×10⁹ /L"}, {"measurement": "Activity", "setting": "[41]", "result": 3.73, "unit": "×10⁹ /L"}, {"measurement": "inhibition", "setting": "[42]", "result": -6, "unit": "%"}, {"measurement": "inhibition", "setting": "[43]", "result": 4, "unit": "%"}, {"measurement": "inhibition", "setting": "[44]", "result": -2, "unit": "%"}]}
